Data reported in publication PMC9064907 (RSC Advances, 2019).
Read-outs that look alike come from different tables or passages of the source.

How the values were obtained:
[1] = tested on: MCF-7 (human breast adenocarcinoma); experiment: MTT cytotoxicity assay, MCF-7; format: cell-based; conditions: for IC50: read-out: IC50 (µM) ± SD MCF-7; for Therapeutic index (TI) MCF-7: TI = IC50 against normal cells (RPE-1)/IC50 against cancer cells (MCF-7)
In short: (§1)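 Cells were kept in DMEM with 10% heat-inactivated FBS and penicillin/streptomycin at 37 °C under 5% CO2. MTT (2.5 mg mL−1) was added for 4 h, formazan dissolved in DMSO and A570 read. Viability is % of untreated control. Triplicates were repeated on three days; mean ± SD; IC50 by probit analysis.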

[2] = tested on: HCT-116 (human colorectal carcinoma); experiment: MTT cytotoxicity assay, HCT-116; format: cell-based; conditions: for IC50: read-out: IC50 (µM) ± SD HCT-116; for Therapeutic index (TI) HCT-116: TI = IC50 against normal cells (RPE-1)/IC50 against cancer cells (HCT-116)
In short: as §1

[3] = tested on: RPE-1 (human normal Retina pigmented epithelium); experiment: MTT cytotoxicity assay, RPE-1 normal cells; format: cell-based; conditions: read-out: IC50 (µM) ± SD RPE-1
In short: as §1

MCF-7 cells [4] = experiment: Apoptosis detection by fluorescent Hoechst 33258 staining; format: cell-based, human; conditions: MCF-7, treated at IC50 (2: 18.7 µM; 14: 15.6 µM), 24 h
MCF-7 cells [5] = experiment: Apoptosis quantification by flow cytometry; format: cell-based, human; conditions: MCF-7, treated at IC50 (2: 18.7 µM; 14: 15.6 µM), 24 h; for apoptosis percentage, early apoptosis: control 1.84 ± 0.63; for apoptosis percentage, late apoptosis: control 2.94 ± 0.5%
[6] = MTT assay, 48 h, normal RPE-1 cells

SMILES	IC50 ([1]; Homo sapiens, MCF7, 48 h) [µM]	Therapeutic index (TI) MCF-7 [1]	IC50 ([2]; Homo sapiens, HCT-116, 48 h) [µM]	Therapeutic index (TI) HCT-116 [2]	IC50 ([3]; Homo sapiens, RPE-1, 48 h) [µM]	IC50 ([1]; MTT assay, 48 h, MCF-7) [µM]	IC50 ([2]; MTT assay, 48 h, HCT-116) [µM]	IC50 [3, 6] [µM]	Nuclear morphological changes (Hoechst 33258) (MCF-7 cells [4])	apoptosis percentage, early apoptosis (MCF-7 cells [5]) [%]	apoptosis percentage, late apoptosis (MCF-7 cells [5]) [%]
CSc1nc(/N=C/c2cccc(O)c2)n(-c2ccc(C(=O)O)cc2)n1 [Compound 8, (E)-4-(5-((3-Hydroxybenzylidene)amino)-3-(methylthio)-1H-1,2,4-triazol-1-yl)benzoic acid]	31.2 ± 5.6	2.2	34.6 ± 6.1	2.0	70.1 ± 15.3						
O=C(O)c1ccc(-n2nc(Oc3ccccc3)nc2NC(=S)NCc2ccccc2)cc1 [Compound 15, 4-(5-(3-Benzylylthioureido)(3-phenoxy)-1H-1,2,4-triazol-1-yl)benzoic acid]		3.8		3.8		24 ± 4.3	23.9 ± 4.5	91.6 ± 15.9			
CSc1nc(/N=C/c2ccc(O)cc2)n(-c2ccc(C(=O)O)cc2)n1 [Compound 9, (E)-4-(5-((4-Hydroxybenzylidene)amino)-3-(methylthio)-1H-1,2,4-triazol-1-yl)benzoic acid]	34.8 ± 5.5	2.0	39.1 ± 5.6	1.7	68 ± 16.7						
CSc1nc(NC(=S)NCCc2ccccc2)n(-c2ccc(C(=O)O)cc2)n1 [Compound 14, 4-(3-(Methylthio)-5-(3-phenethylthioureido)-1H-1,2,4-triazol-1-yl)benzoic acid]	15.6 ± 2.2	2.9	28.3 ± 5.2	1.6	45.8 ± 8.9				DNA fragmentation and typical marks of apoptosis are evident	29.11 ± 1.44	45.47 ± 2.10
CSc1nc(N)n(-c2ccc(C(=O)O)cc2)n1 [Compound 1, 4-(5-Amino-3-(methylthio)-1H-1,2,4-triazol-1-yl)benzoic acid]	32.9 ± 5.3	1.9	41.8 ± 6.5	1.5	61 ± 13.9						
COc1ccc(O)c(/C=N/c2nc(SC)nn2-c2ccc(C(=O)O)cc2)c1 [Compound 4, (E)-4-(5-((2-Hydroxy-5-methoxybenzylidene)amino)-3-(methylthio)-1H-1,2,4-triazol-1-yl)benzoic acid]	27.3 ± 4.2	2.0	35.2 ± 5.2	1.6	55.3 ± 11.1						
O=C(O)c1ccc(-n2nc(Oc3ccccc3)nc2/N=C/c2cc([N+](=O)[O-])ccc2O)cc1 [Compound 12, (E)-4-(5-((2-Hydroxy-5-nitrobenzylidene)amino)-3-phenoxy-1H-1,2,4-triazol-1-yl)benzoic acid]	21.6 ± 3.1	2.9	26.8 ± 4.5	2.3	62.8 ± 13.9						
Nc1nc(Oc2ccccc2)nn1-c1ccc(C(=O)O)cc1 [Compound 2, 4-(5-Amino-3-phenoxy-1H-1,2,4-triazol-1-yl)benzoic acid]	18.7 ± 3.5	3.3	25.7 ± 4.1	2.4	61.2 ± 10.9				DNA fragmentation and typical marks of apoptosis are evident	17.82 ± 1.30	24.91 ± 1.98
COc1cccc2c1C(=O)c1c(O)c3c(c(O)c1C2=O)C[C@@](O)(C(=O)CO)C[C@@H]3O[C@H]1C[C@H](N)[C@H](O)[C@H](C)O1 [Doxorubicin, reference compound]	19.7 ± 3.1	3.3	22.6 ± 3.9	2.8	64 ± 13.2						
COc1cc(/C=N/c2nc(SC)nn2-c2ccc(C(=O)O)cc2)ccc1O [Compound 7, (E)-4-(5-((4-Hydroxy-3-methoxybenzylidene)amino)-3-(methylthio)-1H-1,2,4-triazol-1-yl)benzoic acid]	29.4 ± 5.3	2.1	29.8 ± 4.2	2.1	61.1 ± 12.5						
COc1ccc(O)c(/C=N/c2nc(Oc3ccccc3)nn2-c2ccc(C(=O)O)cc2)c1 [Compound 11, (E)-4-(5-((2-Hydroxy-5-methoxybenzylidene)amino)-3-phenoxy-1H-1,2,4-triazol-1-yl)benzoic acid]	27.5 ± 4.1	2.1	33.1 ± 4.4	1.8	58.5 ± 10.7						
CSc1nc(/N=C/c2cc(C)ccc2O)n(-c2ccc(C(=O)O)cc2)n1 [Compound 3, (E)-4-(5-((2-Hydroxy-5-methylbenzylidene)amino)-3-(methylthio)-1H-1,2,4-triazol-1-yl)benzoic acid]	23.9 ± 1.6	1.8	36 ± 6.1	1.2	43.9 ± 10.5						
COC(=O)c1ccc(-n2nc(SC)nc2N)cc1 [Compound 16, methyl 4-(5-amino-3-(methylthio)-1H-1,2,4-triazol-1-yl)benzoate]	23.4 ± 3.5	1.7	37.3 ± 6.1	1.0	39.1 ± 9.9						
CSc1nc(/N=C/c2cc(Br)ccc2O)n(-c2ccc(C(=O)O)cc2)n1 [Compound 6, (E)-4-(5-((5-Bromo-2-hydroxybenzylidene)amino)-3-(methylthio)-1H-1,2,4-triazol-1-yl)benzoic acid]	31.3 ± 5.1	1.9	37.6 ± 6.4	1.6	59.4 ± 11.7						
CS(=O)(=O)c1nc(N)n(-c2ccc(C(=O)O)cc2)n1 [Compound 17, 4-(5-amino-3-(methylsulfonyl)-1H-1,2,4-triazol-1-yl) benzoic acid]	21.9 ± 4.2	2.2	34.2 ± 5.2	1.4	48.5 ± 9.8						
CSc1nc(NC(=S)NCc2ccccc2)n(-c2ccc(C(=O)O)cc2)n1 [Compound 13, 4-(3-(Methylthio)-5-(3-benzylylthioureido)-1H-1,2,4-triazol-1-yl)benzoic acid]		2.7		2.1		23.4 ± 4.6	30.1 ± 4.1	63.9 ± 13.5			
Cc1ccc(O)c(/C=N/c2nc(Oc3ccccc3)nn2-c2ccc(C(=O)O)cc2)c1 [Compound 10, (E)-4-(5-((2-Hydroxy-5-methylbenzylidene)amino)-3-phenoxy-1H-1,2,4-triazol-1-yl)benzoic acid]	30.3 ± 5.3	2.4	33.7 ± 5.2	2.2	74 ± 16.5						
CSc1nc(/N=C/c2cc([N+](=O)[O-])ccc2O)n(-c2ccc(C(=O)O)cc2)n1 [Compound 5, (E)-4-(5-((2-Hydroxy-5-nitrobenzylidene)amino)-3-(methylthio)-1H-1,2,4-triazol-1-yl)benzoic acid]	20 ± 4.1	3.0	24 ± 4.5	2.5	60.2 ± 12.8						
